From ChEMBL document CHEMBL1145176, “Somatostatin receptor 1 selective analogues: 2. N(alpha)-Methylated scan” (J Med Chem, 2005)
Where “and” joins values, the source holds several entries; their conditions need not be identical. Equal values may be shown once.

Columns and labels:
[1] = biological target: Somatostatin receptor type 4 (Homo sapiens, UniProt P31391); experiment: Inhibition of [Leu8,D-Trp22,125I-Tyr25]SRIF-28 binding to human somatostatin receptor type 4
[2] = biological target: Somatostatin receptor type 1 (Homo sapiens, UniProt P30872); experiment: Inhibition of [Leu8,D-Trp22,125I-Tyr25]SRIF-28 binding to human somatostatin receptor type 1
[3] = biological target: Somatostatin receptor type 3 (Homo sapiens, UniProt P32745); experiment: Inhibition of [Leu8,D-Trp22,125I-Tyr25]SRIF-28 binding to human somatostatin receptor type 3
[4] = biological target: Somatostatin receptor type 2 (Homo sapiens, UniProt P30874); experiment: Inhibition of [Leu8,D-Trp22,125I-Tyr25]SRIF-28 binding to human somatostatin receptor type 2
[5] = biological target: Somatostatin receptor type 5 (Homo sapiens, UniProt P35346); experiment: Inhibition of [Leu8,D-Trp22,125I-Tyr25]SRIF-28 binding to human somatostatin receptor type 5
CHO-K1 [6] = experiment: Inhibition of forskolin-stimulated cAMP accumulation in CCL39 cells; format: functional, Cricetulus griseus
Summary of the method: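 CCL39 cells stably expressing human sst1 were seeded at 2 × 10^4 cells/well on poly-D-lysine plates and grown 24 h. Cells were preincubated 30 min at 37 °C with 0.5 mM IBMX, then exposed 30 min at 37 °C to IBMX ± 7.5 µM forskolin plus graded compound concentrations. Lysate cAMP was read by scintillation proximity assay and expressed as % forskolin-stimulated level. EC50 came from three independent experiments in triplicate, with SRIF-28 as positive control.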

CHO-K1 [7] = experiment: Concentration for inhibition of forskolin-stimulated cAMP accumulation in CCL39 cells; format: functional, cell-based, Cricetulus griseus
Summary of the method: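 CCL39 cells stably expressing human sst1, seeded in poly-D-lysine-coated 96-well plates at 2 × 10^4 cells/well, grown 24 h. Preincubated 30 min at 37 °C in medium with 0.5 mM IBMX, then 30 min at 37 °C with 0.5 mM IBMX, 7.5 µM forskolin and varying peptide concentrations. Lysed; cAMP measured by scintillation proximity assay. Three independent experiments in triplicate; EC50 from concentration-response curves.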

Chain of Somatostatin receptor type 2 (P30874 whole entry): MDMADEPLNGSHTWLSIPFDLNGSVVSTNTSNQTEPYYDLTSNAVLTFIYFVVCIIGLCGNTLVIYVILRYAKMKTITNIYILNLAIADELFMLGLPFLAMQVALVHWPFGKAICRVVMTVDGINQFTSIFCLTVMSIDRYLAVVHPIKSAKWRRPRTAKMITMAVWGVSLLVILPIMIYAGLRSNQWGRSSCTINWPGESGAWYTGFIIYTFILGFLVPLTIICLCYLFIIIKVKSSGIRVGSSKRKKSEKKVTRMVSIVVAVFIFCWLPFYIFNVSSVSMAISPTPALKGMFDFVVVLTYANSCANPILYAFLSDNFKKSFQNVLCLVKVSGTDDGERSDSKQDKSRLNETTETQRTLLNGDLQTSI
Chain of Somatostatin receptor type 3 (P32745 whole entry): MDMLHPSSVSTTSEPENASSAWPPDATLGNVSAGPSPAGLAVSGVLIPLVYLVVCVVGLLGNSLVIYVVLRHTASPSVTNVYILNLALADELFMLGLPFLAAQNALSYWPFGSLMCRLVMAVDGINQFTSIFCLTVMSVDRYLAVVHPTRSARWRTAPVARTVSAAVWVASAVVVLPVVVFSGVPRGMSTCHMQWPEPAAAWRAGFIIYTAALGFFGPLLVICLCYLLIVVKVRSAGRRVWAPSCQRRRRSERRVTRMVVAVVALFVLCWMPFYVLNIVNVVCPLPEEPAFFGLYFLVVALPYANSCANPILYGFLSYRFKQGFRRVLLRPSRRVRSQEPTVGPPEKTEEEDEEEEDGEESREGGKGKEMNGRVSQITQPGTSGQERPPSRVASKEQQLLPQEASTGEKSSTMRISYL
Chain of Somatostatin receptor type 5 (P35346 whole entry): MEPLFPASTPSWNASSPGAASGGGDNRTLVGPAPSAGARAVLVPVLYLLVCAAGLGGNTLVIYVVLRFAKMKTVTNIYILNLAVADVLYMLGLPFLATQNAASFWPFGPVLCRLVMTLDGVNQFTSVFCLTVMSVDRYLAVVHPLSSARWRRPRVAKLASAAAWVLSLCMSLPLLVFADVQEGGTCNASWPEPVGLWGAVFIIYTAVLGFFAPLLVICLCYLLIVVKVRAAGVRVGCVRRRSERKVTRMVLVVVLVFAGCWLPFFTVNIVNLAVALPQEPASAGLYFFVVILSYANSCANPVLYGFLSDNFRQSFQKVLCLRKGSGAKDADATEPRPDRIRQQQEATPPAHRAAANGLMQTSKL
Chain of Somatostatin receptor type 1 (P30872 whole entry): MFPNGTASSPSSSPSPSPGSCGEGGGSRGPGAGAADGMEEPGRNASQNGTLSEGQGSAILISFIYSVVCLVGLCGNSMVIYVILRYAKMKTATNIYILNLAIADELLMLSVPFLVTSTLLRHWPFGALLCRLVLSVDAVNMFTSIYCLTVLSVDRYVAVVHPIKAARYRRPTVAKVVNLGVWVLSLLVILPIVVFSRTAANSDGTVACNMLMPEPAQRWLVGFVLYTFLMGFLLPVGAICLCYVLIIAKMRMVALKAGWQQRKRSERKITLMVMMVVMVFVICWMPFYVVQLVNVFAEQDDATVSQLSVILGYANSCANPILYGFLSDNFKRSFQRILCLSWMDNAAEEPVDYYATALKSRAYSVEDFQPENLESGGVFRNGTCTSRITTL
Chain of Somatostatin receptor type 4 (P31391 whole entry): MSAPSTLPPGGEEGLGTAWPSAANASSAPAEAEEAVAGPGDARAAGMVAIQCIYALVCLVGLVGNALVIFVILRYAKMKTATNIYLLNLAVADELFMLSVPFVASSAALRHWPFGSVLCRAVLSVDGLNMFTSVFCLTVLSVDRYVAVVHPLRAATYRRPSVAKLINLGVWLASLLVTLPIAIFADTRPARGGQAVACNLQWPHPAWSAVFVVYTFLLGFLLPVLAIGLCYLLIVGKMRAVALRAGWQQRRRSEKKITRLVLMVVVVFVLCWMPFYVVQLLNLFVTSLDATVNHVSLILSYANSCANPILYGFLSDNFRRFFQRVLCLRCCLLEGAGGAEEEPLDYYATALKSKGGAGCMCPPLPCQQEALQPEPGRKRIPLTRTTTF

| Structure (SMILES) | IC50 [1] | IC50 [2] | IC50 [3] | IC50 [4] | IC50 [5] | Inhibition (CHO-K1 [6]) | EC50 (CHO-K1 [7]) |
| --- | --- | --- | --- | --- | --- | --- | --- |
| CSCC[C@H](NC(=O)[C@H](C)NC(=O)[C@@H]1CCCN1C(=O)[C@H](CC(N)=O)NC(=O)[C@H](CO)NC(=O)[C@H](CC(N)=O)NC(=O)[C@H](C)NC(=O)[C@@H](N)CO)C(=O)N[C@@H](C)C(=O)N1CCC[C@H]1C(=O)N[C@@H](CCCNC(=N)N)C(=O)N[C@@H](CCC(=O)O)C(=O)N[C@@H](CCCNC(=N)N)C(=O)N[C@@H](CCCCN)C(=O)N[C@@H](C)C(=O)NCC(=O)N[C@H]1CSSC[C@@H](C(=O)O)NC(=O)[C@H](CO)NC(=O)[C@H]([C@@H](C)O)NC(=O)[C@H](Cc2ccccc2)NC(=O)[C@H]([C@@H](C)O)NC(=O)[C@H](CCCCN)NC(=O)[C@H](Cc2c[nH]c3ccccc23)NC(=O)[C@H](Cc2ccccc2)NC(=O)[C@H](Cc2ccccc2)NC(=O)[C@H](CC(N)=O)NC(=O)[C@H](CCCCN)NC1=O [listing 1 of 2 here] | – | – | – | – | – | >81% and >49% | – |
| CN[C@H]1CSSC[C@@H](C(=O)O)NC(=O)[C@H](CO)NC(=O)[C@H]([C@@H](C)O)NC(=O)[C@H](Cc2ccccc2)NC(=O)[C@H]([C@@H](C)O)NC(=O)[C@H](Cc2ccc(CNC(C)C)cc2)NC(=O)[C@@H](Cc2ccc3ccccc3c2)NC(=O)[C@H](Cc2ccccc2)NC(=O)[C@H](Cc2ccccc2)NC(=O)[C@H](CCCCN)NC1=O | > 1 µM | 0.113 µM | > 1 µM | > 1 µM | > 1 µM | – | – |
| CSCC[C@H](NC(=O)[C@H](C)NC(=O)[C@@H]1CCCN1C(=O)[C@H](CC(N)=O)NC(=O)[C@H](CO)NC(=O)[C@H](CC(N)=O)NC(=O)[C@H](C)NC(=O)[C@@H](N)CO)C(=O)N[C@@H](C)C(=O)N1CCC[C@H]1C(=O)N[C@@H](CCCNC(=N)N)C(=O)N[C@@H](CCC(=O)O)C(=O)N[C@@H](CCCNC(=N)N)C(=O)N[C@@H](CCCCN)C(=O)N[C@@H](C)C(=O)NCC(=O)N[C@H]1CSSC[C@@H](C(=O)O)NC(=O)[C@H](CO)NC(=O)[C@H]([C@@H](C)O)NC(=O)[C@H](Cc2ccccc2)NC(=O)[C@H]([C@@H](C)O)NC(=O)[C@H](CCCCN)NC(=O)[C@H](Cc2c[nH]c3ccccc23)NC(=O)[C@H](Cc2ccccc2)NC(=O)[C@H](Cc2ccccc2)NC(=O)[C@H](CC(N)=O)NC(=O)[C@H](CCCCN)NC1=O [listing 2 of 2 here] | – | – | – | – | – | – | 0.00018 µM and 0.00077 µM |
| CC(C)NCc1ccc(C[C@@H]2NC(=O)[C@@H](Cc3c[nH]c4ccccc34)NC(=O)[C@H](Cc3ccccc3)NC(=O)[C@H](Cc3ccccc3)NC(=O)[C@H](CCCCN)NC(=O)[C@@H](N)CSSC[C@@H](C(=O)N[C@@H](CCCCN)C(=O)N[C@@H](CCCCN)C(=O)O)NC(=O)[C@H](CO)N(C)C(=O)[C@H]([C@@H](C)O)NC(=O)[C@H](Cc3ccccc3)NC(=O)[C@H]([C@@H](C)O)NC2=O)cc1 | > 1 µM | 0.053 µM | > 1 µM | > 1 µM | 0.682 µM | – | – |

Now from value to molecule, other results behind:

| IC50 [1] | IC50 [2] | IC50 [3] | IC50 [4] | IC50 [5] | Structure (SMILES) | Inhibition (CHO-K1 [6]) | EC50 (CHO-K1 [7]) |
| --- | --- | --- | --- | --- | --- | --- | --- |
| 0.0005 µM | 0.01 µM | 0.008 µM | 0.016 µM | 0.0048 µM | C[C@@H](O)[C@@H]1NC(=O)[C@H](Cc2ccc(O)cc2)NC(=O)[C@H]([C@@H](C)O)NC(=O)[C@H](CCCCN)NC(=O)[C@@H](Cc2c[nH]c3ccccc23)NC(=O)[C@H](Cc2ccccc2)NC(=O)[C@H](Cc2ccccc2)NC(=O)[C@H](CCCCN)NC(=O)[C@@H](N)CSSC[C@@H](C(=O)O)NC(=O)[C@H](CO)NC1=O | – | – |
| > 1 µM | 0.255 µM | > 1 µM | > 1 µM | > 1 µM | CC(C)NCc1ccc(C[C@@H]2NC(=O)[C@@H](Cc3ccc4ccccc4c3)NC(=O)[C@H](Cc3ccccc3)NC(=O)[C@H](Cc3ccccc3)NC(=O)[C@H](CCCCN)NC(=O)[C@@H](N)CSSC[C@@H](C(=O)N[C@@H](CCCCN)C(=O)O)N(C)C(=O)[C@H](CO)NC(=O)[C@H]([C@@H](C)O)NC(=O)[C@H](Cc3ccccc3)NC(=O)[C@H]([C@@H](C)O)NC2=O)cc1 | – | – |
| > 1 µM | 0.26 µM | > 1 µM | > 1 µM | > 1 µM | CC(C)NCc1ccc(C[C@@H]2NC(=O)[C@@H](Cc3ccc4ccccc4c3)NC(=O)[C@H](Cc3ccccc3)NC(=O)[C@H](Cc3ccccc3)NC(=O)[C@H](CCCCN)NC(=O)[C@@H](N)CSSC[C@@H](C(=O)O)N(C)C(=O)[C@H](CO)NC(=O)[C@H]([C@@H](C)O)NC(=O)[C@H](Cc3ccccc3)NC(=O)[C@H]([C@@H](C)O)NC2=O)cc1 | – | – |
| 0.417 µM | 0.176 µM | > 1 µM | > 1 µM | > 1 µM | CC(C)NCc1ccc(C[C@@H]2NC(=O)[C@@H](Cc3ccc4ccccc4c3)NC(=O)[C@H](Cc3ccccc3)NC(=O)[C@H](Cc3ccccc3)NC(=O)[C@H](CCCCN)NC(=O)[C@@H](N)CSSC[C@@H](C(=O)O)NC(=O)[C@H](CO)NC(=O)[C@H]([C@@H](C)O)N(C)C(=O)[C@H](Cc3ccccc3)NC(=O)[C@H]([C@@H](C)O)NC2=O)cc1 | – | – |
